ChEMBL document CHEMBL1134594 (J Med Chem, 2001)
Where a SMILES comes first, the peptide text is derived from it. Bridges are numbered along the chain shown (N, C = ends).

Tests used:
Adenylate cyclase [1] = assay: Adenylate cyclase activity measured as 50% inhibitory concentration; type: protein assay
Glucagon receptor = Glucagon receptor (Rattus norvegicus, UniProt P30082); assay: Glucagon receptor binding measured as 50% inhibitory concentration
In short: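 Membranes (50 µg protein) were taken from the livers of male Sprague Dawley rats (200-250 g), purified on a sucrose gradient. […] Nonspecific binding was defined with excess unlabeled peptide and subtracted. Run in triplicate, repeated twice.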

[2] = molecular target: T1, Adenylate cyclase (Rattus norvegicus) (UniProt D4A3N4+P26770+Q04400+P26769+Q03343+P40146+Q8CFM9+P21932); assay: Adenylate cyclase activity measured as percentage stimulation at 20 uM; type: protein assay
In short: (§1)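 Rat liver plasma membranes (35 µg protein) incubated in 0.1 mL of 25 mM Tris (pH 7.5) with 0.4% BSA, 1 mM [α-32P]ATP, 5 mM MgCl2, GTP, 1 mM EDTA, 1 mM cAMP with [3H]cAMP tracer, and a phosphocreatine/creatine phosphokinase ATP-regenerating system. Labeled cAMP was isolated on Dowex cation-exchange and alumina columns.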

[3] = molecular target: T1, Adenylate cyclase (Rattus norvegicus); assay: Adenylate cyclase activity measured as percentage stimulation at (1 uM); type: protein assay; in short: as §1
[4] = molecular target: T1, Adenylate cyclase (Rattus norvegicus); assay: Adenylate cyclase activity measured as percentage stimulation at (20uM); type: protein assay; in short: as §1
[5] = molecular target: T1, Adenylate cyclase (Rattus norvegicus); assay: Adenylate cyclase activity measured as percentage stimulation; type: protein assay; set-up: concentration or dose not given beside the values
Adenylate cyclase [6] = assay: Adenylate cyclase activity measured as PA2; type: protein assay

Chain of Glucagon receptor (P30082 whole entry): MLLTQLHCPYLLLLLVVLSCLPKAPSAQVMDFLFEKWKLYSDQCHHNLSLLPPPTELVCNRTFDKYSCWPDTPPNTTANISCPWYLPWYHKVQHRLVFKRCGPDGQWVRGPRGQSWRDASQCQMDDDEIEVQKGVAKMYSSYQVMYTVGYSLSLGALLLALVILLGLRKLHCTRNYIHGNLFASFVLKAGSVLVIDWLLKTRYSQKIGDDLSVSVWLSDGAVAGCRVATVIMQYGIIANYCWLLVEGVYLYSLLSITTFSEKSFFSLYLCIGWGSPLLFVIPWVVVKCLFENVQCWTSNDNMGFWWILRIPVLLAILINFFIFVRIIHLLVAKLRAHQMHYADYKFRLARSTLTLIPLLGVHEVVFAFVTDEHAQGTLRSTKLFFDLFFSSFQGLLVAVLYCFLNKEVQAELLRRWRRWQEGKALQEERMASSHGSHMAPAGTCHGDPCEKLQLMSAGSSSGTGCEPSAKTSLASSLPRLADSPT

EC50 (Adenylate cyclase [1]) [nM]	IC50 (Glucagon receptor) [nM]	Activity [2] [%]	Activity [3] [%]	Activity [4] [%]	Activity [5] [%]	pA2 (Adenylate cyclase [6])	Structure (SMILES)
7500	562	30					CSCC[C@H](NC(=O)[C@H](CC(C)C)NC(=O)[C@H](Cc1c[nH]c2ccccc12)NC(=O)[C@H](CCC(N)=O)NC(=O)[C@@H](NC(=O)[C@H](Cc1ccccc1)NC(=O)[C@H](CC(=O)O)NC(=O)[C@H](CCC(N)=O)NC(=O)[C@@H]1CSSC[C@H](NC(=O)[C@H](Cc2ccc(O)cc2)NC(=O)[C@H](CCCCN)NC(=O)[C@H](CO)NC(=O)[C@H](Cc2ccc(O)cc2)NC(=O)[C@H](CC(=O)O)NC(=O)[C@H](CO)NC(=O)[C@@H](NC(=O)[C@H](Cc2ccccc2)NC(=O)[C@@H](NC(=O)CNC(=O)[C@H](CCC(N)=O)NC(=O)[C@H](CO)NC(=O)[C@@H](N)Cc2c[nH]cn2)[C@@H](C)O)[C@@H](C)O)C(=O)N[C@@H](CC(=O)O)C(=O)N[C@@H](CO)C(=O)N[C@@H](CCCN=C(N)N)C(=O)N[C@@H](CCCN=C(N)N)C(=O)N1)C(C)C)C(=O)N[C@@H](CC(N)=O)C(=O)N[C@H](C(=O)O)[C@@H](C)O (H-HSQGTFTSDYSKYCDSRRCQDFVQWLMNT-OH; disulfide 14-19)
236	13.7		100				CSCC[C@H](NC(=O)[C@H](CC(C)C)NC(=O)[C@H](Cc1c[nH]c2ccccc12)NC(=O)[C@H](CCC(N)=O)NC(=O)[C@@H](NC(=O)[C@H](Cc1ccccc1)NC(=O)[C@H](CC(=O)O)NC(=O)[C@H](CCC(N)=O)NC(=O)[C@H](CS)NC(=O)[C@H](CCCN=C(N)N)NC(=O)[C@H](CCCN=C(N)N)NC(=O)[C@H](CO)NC(=O)[C@H](CC(=O)O)NC(=O)[C@H](CS)NC(=O)[C@H](Cc1ccc(O)cc1)NC(=O)[C@H](CCCCN)NC(=O)[C@H](CO)NC(=O)[C@H](Cc1ccc(O)cc1)NC(=O)[C@H](CC(=O)O)NC(=O)[C@H](CO)NC(=O)[C@@H](NC(=O)[C@H](Cc1ccccc1)NC(=O)[C@@H](NC(=O)CNC(=O)[C@H](CCC(N)=O)NC(=O)[C@H](CO)NC(=O)[C@@H](N)Cc1c[nH]cn1)[C@@H](C)O)[C@@H](C)O)C(C)C)C(=O)N[C@@H](CC(N)=O)C(=O)N[C@H](C(=O)O)[C@@H](C)O (H-HSQGTFTSDYSKYCDSRRCQDFVQWLMNT-OH)
5900	558			53			CSCC[C@H](NC(=O)[C@H](CC(C)C)NC(=O)[C@H](Cc1c[nH]c2ccccc12)NC(=O)[C@H](CCC(N)=O)NC(=O)[C@@H](NC(=O)[C@H](Cc1ccccc1)NC(=O)[C@H](CC(=O)O)NC(=O)[C@H](CCC(N)=O)NC(=O)[C@H](C)NC(=O)[C@H](CCCN=C(N)N)NC(=O)[C@H](CCCN=C(N)N)NC(=O)[C@H](CO)NC(=O)[C@H](CC(=O)O)NC(=O)[C@H](CC(C)C)NC(=O)[C@H](Cc1ccc(O)cc1)NC(=O)[C@@H]1CSSC[C@H](NC(=O)[C@H](Cc2ccccc2)NC(=O)[C@@H](NC(=O)CNC(=O)[C@H](CCC(N)=O)NC(=O)[C@H](CO)NC(=O)[C@@H](N)Cc2c[nH]cn2)[C@@H](C)O)C(=O)N[C@@H](CO)C(=O)N[C@@H](CC(=O)O)C(=O)N[C@@H](Cc2ccc(O)cc2)C(=O)N[C@@H](CO)C(=O)N1)C(C)C)C(=O)N[C@@H](CC(N)=O)C(=O)N[C@H](C(=O)O)[C@@H](C)O (H-HSQGTFCSDYSCYLDSRRAQDFVQWLMNT-OH; disulfide 7-12)
59				100			CSCC[C@H](NC(=O)[C@H](CC(C)C)NC(=O)[C@H](Cc1c[nH]c2ccccc12)NC(=O)[C@H](CCC(N)=O)NC(=O)[C@@H](NC(=O)[C@H](Cc1ccccc1)NC(=O)[C@H](CC(=O)O)NC(=O)[C@H](CCC(N)=O)NC(=O)[C@H](C)NC(=O)[C@H](CCCN=C(N)N)NC(=O)[C@H](CCCN=C(N)N)NC(=O)[C@H](CO)NC(=O)[C@H](CC(=O)O)NC(=O)[C@H](CC(C)C)NC(=O)[C@H](Cc1ccc(O)cc1)NC(=O)[C@H](CS)NC(=O)[C@H](CO)NC(=O)[C@H](Cc1ccc(O)cc1)NC(=O)[C@H](CC(=O)O)NC(=O)[C@H](CO)NC(=O)[C@H](CS)NC(=O)[C@H](Cc1ccccc1)NC(=O)[C@@H](NC(=O)CNC(=O)[C@H](CCC(N)=O)NC(=O)[C@H](CO)NC(=O)[C@@H](N)Cc1c[nH]cn1)[C@@H](C)O)C(C)C)C(=O)N[C@@H](CC(N)=O)C(=O)N[C@H](C(=O)O)[C@@H](C)O (H-HSQGTFCSDYSCYLDSRRAQDFVQWLMNT-OH)
6.3	1.7				85		CSCC[C@H](NC(=O)[C@H](CC(C)C)NC(=O)[C@H](Cc1c[nH]c2ccccc12)NC(=O)[C@H](CCC(N)=O)NC(=O)[C@@H](NC(=O)[C@H](Cc1ccccc1)NC(=O)[C@H](CC(=O)O)NC(=O)[C@H](CCC(N)=O)NC(=O)[C@H](C)NC(=O)[C@H](CCCN=C(N)N)NC(=O)[C@@H]1CCC(=O)NCCCC[C@H](NC(=O)[C@H](CCCCN)NC(=O)[C@H](CO)NC(=O)[C@H](Cc2ccc(O)cc2)NC(=O)[C@H](CC(=O)O)NC(=O)[C@H](CO)NC(=O)[C@@H](NC(=O)[C@H](Cc2ccccc2)NC(=O)[C@@H](NC(=O)CNC(=O)[C@H](CCC(N)=O)NC(=O)[C@H](CO)NC(=O)[C@@H](N)Cc2c[nH]cn2)[C@@H](C)O)[C@@H](C)O)C(=O)N[C@@H](CC(C)C)C(=O)N[C@@H](CC(=O)O)C(=O)N[C@@H](CO)C(=O)N1)C(C)C)C(=O)N[C@@H](CC(N)=O)C(=O)N[C@H](C(=O)O)[C@@H](C)O (H-HSQGTFTSDYSKKLDSERAQDFVQWLMNT-OH; lactam 13-17)
	6					8.28	CSCC[C@H](NC(=O)[C@H](CC(C)C)NC(=O)[C@H](Cc1c[nH]c2ccccc12)NC(=O)[C@H](CCC(N)=O)NC(=O)[C@@H](NC(=O)[C@H](Cc1ccccc1)NC(=O)[C@H](CC(=O)O)NC(=O)[C@H](CCC(N)=O)NC(=O)[C@H](C)NC(=O)[C@H](CCCN=C(N)N)NC(=O)[C@H](CCCN=C(N)N)NC(=O)[C@H](CO)NC(=O)[C@H](CC(=O)O)NC(=O)[C@H](CC(C)C)NC(=O)[C@H](Cc1ccc(O)cc1)NC(=O)[C@H](CCCCN)NC(=O)[C@H](CO)NC(=O)[C@H](Cc1ccc(O)cc1)NC(=O)[C@H](CC(=O)O)NC(=O)[C@H](CO)NC(=O)[C@@H]1CCC(=O)NCCCC[C@H](NC(=O)[C@H](CO)NC(=O)[C@@H](N)Cc2c[nH]cn2)C(=O)NCC(=O)N[C@@H]([C@@H](C)O)C(=O)N[C@@H](Cc2ccccc2)C(=O)N1)C(C)C)C(=O)N[C@@H](CC(N)=O)C(=O)N[C@H](C(=O)O)[C@@H](C)O (H-HSKGTFESDYSKYLDSRRAQDFVQWLMNT-OH; lactam 3-7)
390	0.2				12	8.26	CSCC[C@H](NC(=O)[C@H](CC(C)C)NC(=O)[C@H](Cc1c[nH]c2ccccc12)NC(=O)[C@H](CCC(N)=O)NC(=O)[C@@H](NC(=O)[C@H](Cc1ccccc1)NC(=O)[C@H](CC(=O)O)NC(=O)[C@H](CCC(N)=O)NC(=O)[C@H](C)NC(=O)[C@H](CCCN=C(N)N)NC(=O)[C@H](CCCN=C(N)N)NC(=O)[C@H](CO)NC(=O)[C@H](CC(=O)O)NC(=O)[C@H](CC(C)C)NC(=O)[C@H](Cc1ccc(O)cc1)NC(=O)[C@H](CCCCN)NC(=O)[C@H](CO)NC(=O)[C@H](Cc1ccc(O)cc1)NC(=O)[C@@H]1CCC(=O)NCCCC[C@H](NC(=O)CNC(=O)[C@H](CCC(N)=O)NC(=O)[C@H](CO)NC(=O)[C@@H](N)Cc2c[nH]cn2)C(=O)N[C@@H](Cc2ccccc2)C(=O)N[C@@H]([C@@H](C)O)C(=O)N[C@@H](CO)C(=O)N1)C(C)C)C(=O)N[C@@H](CC(N)=O)C(=O)N[C@H](C(=O)O)[C@@H](C)O (H-HSQGKFTSEYSKYLDSRRAQDFVQWLMNT-OH; lactam 5-9)
